Results taken from ChEMBL document CHEMBL2417442, “Modulation of αvβ₃- and α₅β₁-integrin-mediated adhesion by dehydro-β-amino acids containing peptidomimetics” (Eur J Med Chem, 2013).
The source made the active and inactive calls. The rule behind the calls is not given here.

What was measured:
[1] = biological target: T1, Integrin alpha-5/beta-1 (Homo sapiens, UniProt P05556+P08648); experiment: Inhibition of alpha5beta1 integrin-mediated human K562 cell adhesion to fibronectin incubated for 30 mins before plating measured after 1 hr; assay type: protein-complex assay
Procedure, shortened: (§1)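 Cells pre-incubated with a range of compound concentrations for 30 min at room temperature. Then 50000 cells/well plated on fibronectin (10 µg/mL) coated overnight at 4°C and left 1 h at room temperature. After PBS washes, adherent cells were quantified by hexosaminidase activity: 4-nitrophenyl-N-acetyl-β-D-glucosaminide in citrate buffer pH 5 with Triton X-100, stopped with glycine/EDTA pH 10.4, read at 405 nm. Quadruplicates, at least three repeats; IC50 fitted.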
Target sequence in this assay (P05556 21-798 limits assumed): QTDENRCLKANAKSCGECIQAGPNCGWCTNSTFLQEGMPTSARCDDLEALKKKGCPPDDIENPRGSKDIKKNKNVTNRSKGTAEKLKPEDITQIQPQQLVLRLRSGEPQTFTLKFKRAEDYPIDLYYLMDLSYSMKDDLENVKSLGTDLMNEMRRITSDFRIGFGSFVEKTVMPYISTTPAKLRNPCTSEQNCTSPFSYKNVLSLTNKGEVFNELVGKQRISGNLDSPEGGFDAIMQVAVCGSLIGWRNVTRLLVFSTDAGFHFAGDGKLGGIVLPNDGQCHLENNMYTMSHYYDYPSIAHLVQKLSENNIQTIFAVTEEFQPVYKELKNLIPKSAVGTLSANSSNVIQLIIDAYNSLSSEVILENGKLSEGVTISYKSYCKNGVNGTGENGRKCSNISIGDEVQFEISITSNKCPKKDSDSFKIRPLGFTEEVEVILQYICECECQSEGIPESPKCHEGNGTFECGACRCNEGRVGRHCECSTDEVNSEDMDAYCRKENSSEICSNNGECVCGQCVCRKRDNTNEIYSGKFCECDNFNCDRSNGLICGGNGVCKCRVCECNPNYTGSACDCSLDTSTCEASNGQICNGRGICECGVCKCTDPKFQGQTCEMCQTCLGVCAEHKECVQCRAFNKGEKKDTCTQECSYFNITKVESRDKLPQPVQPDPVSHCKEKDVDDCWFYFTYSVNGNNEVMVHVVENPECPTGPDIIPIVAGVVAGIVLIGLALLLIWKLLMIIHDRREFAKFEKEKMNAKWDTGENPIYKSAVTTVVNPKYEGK
Target sequence in this assay (P08648 42-894 limits assumed): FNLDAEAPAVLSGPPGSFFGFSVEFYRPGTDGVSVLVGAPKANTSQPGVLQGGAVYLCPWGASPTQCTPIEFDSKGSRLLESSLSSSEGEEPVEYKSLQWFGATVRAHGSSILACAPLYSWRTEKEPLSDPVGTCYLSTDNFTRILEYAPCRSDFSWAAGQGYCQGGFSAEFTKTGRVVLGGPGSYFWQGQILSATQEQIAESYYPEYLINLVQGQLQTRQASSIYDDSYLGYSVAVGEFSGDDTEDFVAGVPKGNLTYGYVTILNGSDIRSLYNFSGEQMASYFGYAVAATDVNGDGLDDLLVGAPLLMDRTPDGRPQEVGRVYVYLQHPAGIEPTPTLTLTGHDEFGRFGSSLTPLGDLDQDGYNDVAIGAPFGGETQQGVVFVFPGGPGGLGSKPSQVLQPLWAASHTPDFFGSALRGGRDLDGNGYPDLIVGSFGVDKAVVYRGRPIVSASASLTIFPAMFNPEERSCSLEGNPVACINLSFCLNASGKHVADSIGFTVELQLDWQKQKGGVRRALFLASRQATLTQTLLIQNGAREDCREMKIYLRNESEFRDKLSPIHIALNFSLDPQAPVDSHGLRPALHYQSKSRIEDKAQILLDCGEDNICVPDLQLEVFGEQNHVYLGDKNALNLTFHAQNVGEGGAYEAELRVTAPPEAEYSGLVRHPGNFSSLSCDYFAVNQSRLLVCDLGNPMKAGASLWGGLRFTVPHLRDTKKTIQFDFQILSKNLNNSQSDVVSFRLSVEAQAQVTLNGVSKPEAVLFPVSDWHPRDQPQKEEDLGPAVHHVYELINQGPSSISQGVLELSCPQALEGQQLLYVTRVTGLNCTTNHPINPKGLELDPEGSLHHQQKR
Target sequence in this assay (P08648 895-1049 limits assumed): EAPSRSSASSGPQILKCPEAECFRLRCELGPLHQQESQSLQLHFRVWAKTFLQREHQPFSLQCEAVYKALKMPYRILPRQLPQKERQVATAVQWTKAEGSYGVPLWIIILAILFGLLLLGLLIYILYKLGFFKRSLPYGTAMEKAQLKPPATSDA

[2] = biological target: T2, Integrin alpha-V/beta-3 (Homo sapiens, UniProt P05106+P06756); experiment: Inhibition of alphaVbeta3 integrin-mediated human SK-MEL-24 cell adhesion to fibronectin incubated for 30 mins before plating measured after 1 hr; assay type: protein-complex assay; procedure, shortened: as §1
Target sequence in this assay (P05106 27-788 limits assumed): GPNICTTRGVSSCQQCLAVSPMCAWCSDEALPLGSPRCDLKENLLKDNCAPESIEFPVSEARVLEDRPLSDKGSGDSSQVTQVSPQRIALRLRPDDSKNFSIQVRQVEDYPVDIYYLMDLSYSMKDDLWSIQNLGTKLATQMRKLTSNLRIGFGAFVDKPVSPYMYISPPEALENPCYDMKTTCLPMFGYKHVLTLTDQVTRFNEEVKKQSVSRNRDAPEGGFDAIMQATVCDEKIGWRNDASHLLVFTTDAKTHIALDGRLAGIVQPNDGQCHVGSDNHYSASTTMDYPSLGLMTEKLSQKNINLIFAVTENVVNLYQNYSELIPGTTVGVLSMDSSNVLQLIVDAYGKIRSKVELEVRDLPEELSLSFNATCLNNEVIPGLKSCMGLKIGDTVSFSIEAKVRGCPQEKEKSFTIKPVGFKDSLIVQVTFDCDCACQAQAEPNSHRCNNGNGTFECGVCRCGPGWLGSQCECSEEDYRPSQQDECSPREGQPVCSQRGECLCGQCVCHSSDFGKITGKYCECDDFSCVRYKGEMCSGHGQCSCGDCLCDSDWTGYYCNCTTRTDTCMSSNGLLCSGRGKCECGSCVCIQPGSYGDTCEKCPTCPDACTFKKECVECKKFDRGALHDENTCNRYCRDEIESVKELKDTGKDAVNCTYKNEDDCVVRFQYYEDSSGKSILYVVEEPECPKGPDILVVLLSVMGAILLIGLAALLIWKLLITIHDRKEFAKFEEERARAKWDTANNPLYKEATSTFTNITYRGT
Target sequence in this assay (P06756 31-889 limits assumed): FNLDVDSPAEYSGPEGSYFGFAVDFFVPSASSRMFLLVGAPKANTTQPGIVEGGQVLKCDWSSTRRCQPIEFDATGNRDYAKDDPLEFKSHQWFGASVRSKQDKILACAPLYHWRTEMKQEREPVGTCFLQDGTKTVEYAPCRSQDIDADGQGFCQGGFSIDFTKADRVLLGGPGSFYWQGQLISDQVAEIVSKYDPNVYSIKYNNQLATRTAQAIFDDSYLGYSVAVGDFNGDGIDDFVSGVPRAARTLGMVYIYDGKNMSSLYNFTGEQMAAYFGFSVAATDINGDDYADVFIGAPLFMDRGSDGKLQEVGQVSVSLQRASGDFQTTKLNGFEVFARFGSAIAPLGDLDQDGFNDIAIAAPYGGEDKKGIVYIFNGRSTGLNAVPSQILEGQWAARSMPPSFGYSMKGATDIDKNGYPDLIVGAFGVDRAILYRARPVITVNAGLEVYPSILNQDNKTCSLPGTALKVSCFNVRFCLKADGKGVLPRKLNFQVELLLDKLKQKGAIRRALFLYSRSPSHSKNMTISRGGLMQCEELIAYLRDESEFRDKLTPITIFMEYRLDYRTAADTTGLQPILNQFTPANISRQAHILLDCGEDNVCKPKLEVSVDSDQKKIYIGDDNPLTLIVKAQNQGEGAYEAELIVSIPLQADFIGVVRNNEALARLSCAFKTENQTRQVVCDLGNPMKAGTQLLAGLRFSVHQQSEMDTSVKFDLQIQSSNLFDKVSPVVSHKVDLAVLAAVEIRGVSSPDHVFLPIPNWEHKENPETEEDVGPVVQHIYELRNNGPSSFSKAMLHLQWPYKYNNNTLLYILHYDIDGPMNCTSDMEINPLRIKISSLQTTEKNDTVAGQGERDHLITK
Target sequence in this assay (P06756 891-1048 limits assumed): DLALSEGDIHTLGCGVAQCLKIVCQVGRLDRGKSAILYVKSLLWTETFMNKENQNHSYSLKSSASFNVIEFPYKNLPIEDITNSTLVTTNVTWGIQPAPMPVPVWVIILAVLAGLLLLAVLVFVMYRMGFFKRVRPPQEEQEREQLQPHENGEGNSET

[3] = biological target: T2, Integrin alpha-V/beta-3; experiment: Inhibition of alphaVbeta3 integrin in human DAOY cells assessed as inhibition of fibronectin-induced ERK1/2 phosphorylation at 10 uM incubated for 30 mins prior to fibronectin challenge measured after 90 mins by Western blotting analysis; assay type: cell-based
Procedure, shortened: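 DAOY medulloblastoma cells serum-starved 16 h in DMEM, detached, then given compound at 10 µM for 30 min. Plated 90 min on fibronectin (10 µg/ml)-coated, BSA-blocked plates; suspension cells as control. Lysed with phosphatase inhibitors, separated on 12% SDS-PAGE and immunoblotted for phospho-ERK1/2 and total ERK1/2.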

[4] = biological target: T2, Integrin alpha-V/beta-3; experiment: Inhibition of alphaVbeta3 integrin-mediated human DAOY cell adhesion to fibronectin incubated for 30 mins before plating measured after 1 hr; assay type: protein-complex assay; procedure, shortened: as §1
[5] = biological target: T1, Integrin alpha-5/beta-1; experiment: Inhibition of alpha5beta1 integrin in human K562 cells assessed as inhibition of fibronectin-induced ERK1/2 phosphorylation at 10 uM incubated for 60 mins prior to fibronectin challenge measured after 60 mins by Western blotting analysis; assay type: cell-based
Procedure, shortened: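 K562 cells, PMA-differentiated (25 ng/mL for 40 h), then serum-starved 16 h in RPMI-1640 with 1% FBS. Compound at 10 µM for 60 min in suspension, then plated 60 min on fibronectin (10 µg/ml)-coated, 1% BSA-blocked plates. Suspension cells served as control and PMA 65 nM as positive control. Lysates run on 12% SDS-PAGE and blotted for phospho- and total ERK1/2. pERK normalized to total ERK by densitometry; mean ± SEM, n=6.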

Row | IC50 [1] | IC50 [2] | inhibition [3] | inhibition [4] | inhibition [5] | Molecule
1 | 930 nM | 0.62 nM |  |  |  | H-GRGDTP-OH
2 | 57 nM | 71 nM |  |  |  | CCCN(C(=O)CC(=O)O)C1=C(C)CC(c2ccccc2)N([C@@H](C)c2ccc(N)cc2)C1=O (some centres not stated)
3 | 9800 nM | 120 nM | Active | Active |  | C/C=C(\C(=O)NCC(=O)O)C(C)NCc1ccc(N)cc1 (configuration not stated)
4 | 170 nM | 270 nM | Active | Active | Active | C/C=C(\C(=O)NCC(=O)O)C(NCc1ccc(NC(=O)CN)cc1)C(C)C (configuration not stated)
5 | 220 nM | 2000 nM |  |  |  | C/C=C(\C(=O)NCC(=O)O)C(NCc1ccc(N)cc1)C(C)C (configuration not stated)
6 | 9800 nM | 1490 nM |  |  |  | C/C=C(\C(=O)O)C(NCc1ccc(N)cc1)C(C)C (configuration not stated)

The next lines start with the molecule.

Row | Molecule | IC50 [1] | IC50 [2] | inhibition [3] | inhibition [4] | inhibition [5]
7 | C/C=C(\C(=O)O)C(NCc1ccc(N)cc1)C1CCCCC1 (configuration not stated) | 2100 nM | 830 nM |  |  | 
8 | C/C=C(\C(=O)O)C(C)NCc1ccc(N)cc1 (configuration not stated) | 19 nM | > 100000 nM |  |  | 
9 | C/C=C1\C(=O)N(CC(=O)O)C(=O)N(Cc2ccc(NC(=O)CN)cc2)C1C(C)C (configuration not stated) | > 100000 nM | > 100000 nM |  |  | 
10 | H-GRGDNP-OH | > 100000 nM | 230 nM |  |  | 
11 | CC1=C(C(=O)NCc2ccc(N)cc2)C(C(C)C)N(C(=O)CC(=O)O)O1 (configuration not stated) | 1050 nM | 8800 nM |  |  | 
